# Test results from ChEMBL document CHEMBL1134050, “Phenyl benzenesulfonamides are novel and selective 5-HT6 antagonists: identification of N-(2,5-dibromo-3-fluorophenyl)-4-methoxy-3-piperazin-1-ylbenzenesulfonamide (SB-357134)” (Bioorg Med Chem Lett, 2001).
# Columns and labels:
# [1] = biological target: 5-hydroxytryptamine receptor 6 (Homo sapiens, UniProt P50406); assay: Binding affinity against human 5-hydroxytryptamine 6 receptor
# [2] = biological target: 5-hydroxytryptamine receptor 4 (Homo sapiens, UniProt Q13639); assay: Compound was evaluated for the binding affinity against human cloned 5-hydroxytryptamine 4 receptor in HeLa cells using [3H]-LSD as the radioligand; assay type: cell-based
# [3] = biological target: T1, Alpha-1B adrenergic receptor (Homo sapiens, UniProt P35368); assay: Compound was evaluated for binding affinity against Alpha-1B adrenergic receptor
# T1 sequence (P35368 whole entry): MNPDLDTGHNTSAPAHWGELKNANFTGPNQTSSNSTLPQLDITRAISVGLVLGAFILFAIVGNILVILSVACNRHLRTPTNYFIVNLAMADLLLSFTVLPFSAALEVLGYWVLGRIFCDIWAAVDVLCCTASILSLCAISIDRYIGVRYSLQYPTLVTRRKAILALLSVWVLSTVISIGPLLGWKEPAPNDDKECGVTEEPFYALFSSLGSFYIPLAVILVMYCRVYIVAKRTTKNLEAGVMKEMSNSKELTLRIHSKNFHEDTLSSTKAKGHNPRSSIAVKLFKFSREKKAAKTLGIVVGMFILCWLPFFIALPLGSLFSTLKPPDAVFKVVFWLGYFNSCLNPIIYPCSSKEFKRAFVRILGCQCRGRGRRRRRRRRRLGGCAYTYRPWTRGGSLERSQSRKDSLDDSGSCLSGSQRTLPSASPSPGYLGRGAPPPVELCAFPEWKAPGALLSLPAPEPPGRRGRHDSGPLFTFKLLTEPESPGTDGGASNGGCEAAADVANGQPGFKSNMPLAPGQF
# [4] = biological target: T2, 5-hydroxytryptamine receptor 2C (Homo sapiens, UniProt P28335); assay: Compound was evaluated for binding affinity against human cloned 5-hydroxytryptamine 2C receptor in HEK 293 cells using [3H]mesulergine as the radioligand; assay type: cell-based, HEK293
# T2 sequence (P28335 whole entry): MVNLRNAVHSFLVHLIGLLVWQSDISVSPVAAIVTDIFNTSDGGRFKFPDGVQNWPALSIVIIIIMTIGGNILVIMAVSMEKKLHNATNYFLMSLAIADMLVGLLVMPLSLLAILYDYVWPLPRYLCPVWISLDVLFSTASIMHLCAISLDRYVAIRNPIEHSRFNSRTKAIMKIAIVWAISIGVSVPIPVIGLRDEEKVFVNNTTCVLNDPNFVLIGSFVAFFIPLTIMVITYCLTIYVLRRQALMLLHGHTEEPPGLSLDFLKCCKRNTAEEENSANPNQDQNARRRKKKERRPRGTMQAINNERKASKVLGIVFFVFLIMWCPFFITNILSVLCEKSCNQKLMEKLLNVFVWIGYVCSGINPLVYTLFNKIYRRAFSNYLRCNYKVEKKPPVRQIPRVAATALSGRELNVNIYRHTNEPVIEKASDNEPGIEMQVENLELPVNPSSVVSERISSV
# [5] = biological target: D(2) dopamine receptor (Homo sapiens, UniProt P14416); assay: Compound was evaluated for binding affinity against Dopamine receptor D2 in CHO cells using [125I]iodosulpiride as the radioligand; assay type: cell-based
# Outline: (§1)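 Radioligand binding to human cloned receptors: 5-HT1A in HEK 293 cells with [3H]-8-OH-DPAT; 5-HT1B and 5-HT1E in CHO cells with [3H]-5-HT; 5-HT2B in HEK 293 cells with [3H]-5-HT; D2 and D3 in CHO cells with [125I]-iodosulpride. Values are the mean of at least two determinations, each within 0.2 log unit of the mean.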
# [6] = biological target: T3, 5-hydroxytryptamine receptor 1A (Homo sapiens, UniProt P08908); assay: Compound was evaluated for binding affinity against human cloned 5-hydroxytryptamine 1A receptor in HEK 293 cells using [3H]8-OH-DPAT as the radioligand; assay type: cell-based, HEK293; outline: as §1
# T3 sequence (P08908 whole entry): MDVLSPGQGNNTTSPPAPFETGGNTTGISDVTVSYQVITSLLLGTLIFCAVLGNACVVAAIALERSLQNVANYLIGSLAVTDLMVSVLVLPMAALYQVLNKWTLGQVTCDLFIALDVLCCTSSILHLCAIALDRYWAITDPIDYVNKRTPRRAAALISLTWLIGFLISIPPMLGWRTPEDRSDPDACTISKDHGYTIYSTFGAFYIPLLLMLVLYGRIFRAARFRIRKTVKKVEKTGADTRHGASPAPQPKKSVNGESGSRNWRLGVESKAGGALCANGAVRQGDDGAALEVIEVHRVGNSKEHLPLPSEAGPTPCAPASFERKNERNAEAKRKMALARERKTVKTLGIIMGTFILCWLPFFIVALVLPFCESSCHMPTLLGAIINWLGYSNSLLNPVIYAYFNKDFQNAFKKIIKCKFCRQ
# [7] = biological target: 5-hydroxytryptamine receptor 7 (Homo sapiens, UniProt P34969); assay: Compound was evaluated for binding affinity against human cloned 5-hydroxytryptamine 7 receptor in HEK 293 cells using [3H]5-CT as the radioligand (n=3); assay type: cell-based, HEK293
# [8] = biological target: 5-hydroxytryptamine receptor 2A (Homo sapiens, UniProt P28223); assay: Compound was evaluated for binding affinity against human cloned 5-hydroxytryptamine 2A receptor in HEK 293 cells using [3H]ketanserin as the radioligand; assay type: cell-based, HEK293
# [9] = biological target: 5-hydroxytryptamine receptor 1B (Homo sapiens, UniProt P28222); assay: Compound was evaluated for binding affinity against human cloned 5-hydroxytryptamine 1B receptor in CHO cells using [3H]5-HT as the radioligand; assay type: cell-based; outline: as §1
# [10] = biological target: D(3) dopamine receptor (Homo sapiens, UniProt P35462); assay: Compound was evaluated for binding affinity against Dopamine receptor D3 in CHO cells using [125I]iodosulpiride as the radioligand; assay type: cell-based; outline: as §1
# [11] = biological target: 5-hydroxytryptamine receptor 1E (Homo sapiens, UniProt P28566); assay: Compound was evaluated for binding affinity against human cloned 5-hydroxytryptamine 1E receptor in CHO cells using [3H]5-HT as the radioligand; assay type: cell-based; outline: as §1
# [12] = biological target: 5-hydroxytryptamine receptor 1D (Homo sapiens, UniProt P28221); assay: Compound was evaluated for binding affinity against human cloned 5-hydroxytryptamine 1D receptor in CHO cells using [3H]5-HT as the radioligand; assay type: cell-based
# [13] = biological target: 5-hydroxytryptamine receptor 2B (Homo sapiens, UniProt P41595); assay: Compound was evaluated for binding affinity against human cloned 5-HT2B receptor in HEK 293 cells using [3H]5-HT as the radioligand; assay type: cell-based, HEK293; outline: as §1
# [14] = biological target: T4, 5-hydroxytryptamine receptor 1F (Homo sapiens, UniProt P30939); assay: Compound was evaluated for binding affinity against human cloned 5-hydroxytryptamine 1F receptor in CHO cells using [3H]-5-HT as the radioligand; assay type: cell-based
# T4 sequence (P30939 whole entry): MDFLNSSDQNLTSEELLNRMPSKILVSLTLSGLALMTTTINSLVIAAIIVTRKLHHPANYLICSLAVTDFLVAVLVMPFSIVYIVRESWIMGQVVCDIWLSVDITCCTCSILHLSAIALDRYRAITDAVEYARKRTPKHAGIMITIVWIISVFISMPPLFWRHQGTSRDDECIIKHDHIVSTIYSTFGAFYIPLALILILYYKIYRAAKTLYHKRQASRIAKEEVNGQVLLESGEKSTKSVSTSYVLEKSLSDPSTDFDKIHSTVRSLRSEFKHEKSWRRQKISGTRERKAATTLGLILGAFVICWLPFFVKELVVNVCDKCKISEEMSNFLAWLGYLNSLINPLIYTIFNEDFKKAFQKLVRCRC
# [15] = Bioavailability in rat (dose 3 mg/kg in 1% methylcellulose ); assay type: ADME, organism-based; conditions: in vivo
# Outline: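 Oral suspension dose of 3 mg/kg in 1% methylcellulose (v/v) aq to rats (n=3). Blood levels were measured by LC/MS/MS to derive AUC/dose and bioavailability.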
# [16] = Plasma Clearance measured at steady-state following iv infusion at 0.6 mg/kg/h in rats; assay type: ADME, organism-based; set-up: route intravenous; conditions: rat, 0.6 mg/kg/h infusion
# [17] = organism: Rattus norvegicus; assay: Blood: Brain distribution ratio is determined in rat; assay type: ADME, organism-based
# Outline: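 Rats received iv infusion for 8 h, and the brain:blood ratio was taken at steady state.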
# Sequence of 5-hydroxytryptamine receptor 1B (P28222 whole entry): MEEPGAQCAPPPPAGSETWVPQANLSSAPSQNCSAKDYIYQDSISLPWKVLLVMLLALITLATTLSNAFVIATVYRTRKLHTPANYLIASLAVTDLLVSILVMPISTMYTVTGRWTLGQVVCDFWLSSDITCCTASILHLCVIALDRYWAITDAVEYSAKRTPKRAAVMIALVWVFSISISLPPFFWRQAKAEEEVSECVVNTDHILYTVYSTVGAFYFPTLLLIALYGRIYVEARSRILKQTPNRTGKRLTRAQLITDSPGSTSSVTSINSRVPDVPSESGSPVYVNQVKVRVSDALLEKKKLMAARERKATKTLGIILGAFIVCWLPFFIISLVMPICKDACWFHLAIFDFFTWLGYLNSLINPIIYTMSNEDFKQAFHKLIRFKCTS
# Sequence of 5-hydroxytryptamine receptor 2B (P41595 whole entry): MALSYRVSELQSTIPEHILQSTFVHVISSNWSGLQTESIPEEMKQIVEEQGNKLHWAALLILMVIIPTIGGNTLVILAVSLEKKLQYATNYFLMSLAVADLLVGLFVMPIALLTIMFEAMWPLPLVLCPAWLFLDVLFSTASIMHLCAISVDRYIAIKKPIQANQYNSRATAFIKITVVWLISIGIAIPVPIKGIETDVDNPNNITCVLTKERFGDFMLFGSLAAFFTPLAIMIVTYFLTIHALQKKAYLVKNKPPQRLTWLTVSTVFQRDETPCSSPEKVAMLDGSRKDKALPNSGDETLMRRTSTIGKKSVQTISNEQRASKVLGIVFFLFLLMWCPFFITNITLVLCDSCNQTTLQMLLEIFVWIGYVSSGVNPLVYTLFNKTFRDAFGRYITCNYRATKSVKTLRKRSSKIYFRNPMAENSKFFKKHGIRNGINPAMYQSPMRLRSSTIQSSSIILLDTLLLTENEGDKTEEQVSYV
# Sequence of 5-hydroxytryptamine receptor 1E (P28566 whole entry): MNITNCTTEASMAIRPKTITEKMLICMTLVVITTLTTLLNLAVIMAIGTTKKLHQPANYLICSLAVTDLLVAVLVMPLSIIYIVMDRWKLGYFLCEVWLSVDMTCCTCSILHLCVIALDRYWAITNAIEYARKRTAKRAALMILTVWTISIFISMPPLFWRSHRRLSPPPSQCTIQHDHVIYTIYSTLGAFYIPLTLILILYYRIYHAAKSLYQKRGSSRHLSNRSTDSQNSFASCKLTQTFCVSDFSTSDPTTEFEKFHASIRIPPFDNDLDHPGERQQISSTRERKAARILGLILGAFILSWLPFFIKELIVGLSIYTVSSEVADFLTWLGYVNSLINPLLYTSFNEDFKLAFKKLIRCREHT
# Sequence of 5-hydroxytryptamine receptor 4 (Q13639 whole entry): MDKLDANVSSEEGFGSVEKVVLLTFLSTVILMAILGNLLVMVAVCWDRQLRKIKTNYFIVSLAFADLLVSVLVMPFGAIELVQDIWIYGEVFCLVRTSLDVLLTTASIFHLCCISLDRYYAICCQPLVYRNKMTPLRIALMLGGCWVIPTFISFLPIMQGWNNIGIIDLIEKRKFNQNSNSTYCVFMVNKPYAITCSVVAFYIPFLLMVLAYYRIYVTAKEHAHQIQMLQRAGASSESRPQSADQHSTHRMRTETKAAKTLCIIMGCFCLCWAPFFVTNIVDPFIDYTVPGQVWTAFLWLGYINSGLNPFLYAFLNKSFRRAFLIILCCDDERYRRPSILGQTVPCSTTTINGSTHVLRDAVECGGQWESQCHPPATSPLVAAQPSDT
# Sequence of D(2) dopamine receptor (P14416 whole entry): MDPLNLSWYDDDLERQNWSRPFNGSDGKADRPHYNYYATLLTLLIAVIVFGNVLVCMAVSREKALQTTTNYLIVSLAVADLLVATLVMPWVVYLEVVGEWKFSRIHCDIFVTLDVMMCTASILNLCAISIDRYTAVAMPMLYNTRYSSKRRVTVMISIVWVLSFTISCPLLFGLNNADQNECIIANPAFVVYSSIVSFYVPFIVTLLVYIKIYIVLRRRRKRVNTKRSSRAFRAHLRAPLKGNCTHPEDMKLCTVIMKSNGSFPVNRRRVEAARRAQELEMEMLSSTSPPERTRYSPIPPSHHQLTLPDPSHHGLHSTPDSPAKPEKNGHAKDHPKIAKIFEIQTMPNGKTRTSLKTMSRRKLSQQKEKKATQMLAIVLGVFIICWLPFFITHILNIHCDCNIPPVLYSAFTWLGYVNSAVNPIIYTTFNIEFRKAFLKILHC
# Sequence of 5-hydroxytryptamine receptor 6 (P50406 whole entry): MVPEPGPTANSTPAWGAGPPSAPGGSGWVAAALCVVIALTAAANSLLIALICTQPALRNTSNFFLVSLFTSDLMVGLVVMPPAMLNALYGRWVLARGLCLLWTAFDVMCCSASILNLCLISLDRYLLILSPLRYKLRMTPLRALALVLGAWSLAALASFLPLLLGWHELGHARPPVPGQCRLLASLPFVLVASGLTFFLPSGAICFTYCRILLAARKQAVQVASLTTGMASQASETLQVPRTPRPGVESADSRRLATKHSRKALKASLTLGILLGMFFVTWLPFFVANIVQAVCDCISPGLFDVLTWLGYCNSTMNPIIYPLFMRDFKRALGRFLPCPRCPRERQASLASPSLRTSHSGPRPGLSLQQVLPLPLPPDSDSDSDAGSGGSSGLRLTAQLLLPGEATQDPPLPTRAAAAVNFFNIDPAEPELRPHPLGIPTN
# Sequence of 5-hydroxytryptamine receptor 2A (P28223 whole entry): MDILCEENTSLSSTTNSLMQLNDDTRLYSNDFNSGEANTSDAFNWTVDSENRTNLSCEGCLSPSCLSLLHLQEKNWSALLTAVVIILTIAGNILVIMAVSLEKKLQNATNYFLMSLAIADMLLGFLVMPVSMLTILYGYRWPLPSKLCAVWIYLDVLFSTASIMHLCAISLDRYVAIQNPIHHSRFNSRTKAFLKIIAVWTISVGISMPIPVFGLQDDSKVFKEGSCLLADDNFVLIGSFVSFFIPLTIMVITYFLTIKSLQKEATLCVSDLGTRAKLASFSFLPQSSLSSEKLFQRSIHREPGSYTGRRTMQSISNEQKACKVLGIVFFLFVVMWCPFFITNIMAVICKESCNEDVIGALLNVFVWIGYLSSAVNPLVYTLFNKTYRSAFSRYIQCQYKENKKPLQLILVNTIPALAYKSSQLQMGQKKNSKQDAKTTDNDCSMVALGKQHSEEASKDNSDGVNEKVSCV
# Sequence of 5-hydroxytryptamine receptor 1D (P28221 whole entry): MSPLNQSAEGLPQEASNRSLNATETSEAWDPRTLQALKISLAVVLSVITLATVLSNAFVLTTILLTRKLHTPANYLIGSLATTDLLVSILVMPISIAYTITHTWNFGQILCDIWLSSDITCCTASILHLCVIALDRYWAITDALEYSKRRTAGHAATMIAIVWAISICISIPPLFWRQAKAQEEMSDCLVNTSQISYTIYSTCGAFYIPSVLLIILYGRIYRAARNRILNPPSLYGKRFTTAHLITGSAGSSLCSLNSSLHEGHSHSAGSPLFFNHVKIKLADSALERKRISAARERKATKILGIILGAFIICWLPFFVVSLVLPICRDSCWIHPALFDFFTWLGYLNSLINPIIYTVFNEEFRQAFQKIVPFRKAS
# Sequence of D(3) dopamine receptor (P35462 whole entry): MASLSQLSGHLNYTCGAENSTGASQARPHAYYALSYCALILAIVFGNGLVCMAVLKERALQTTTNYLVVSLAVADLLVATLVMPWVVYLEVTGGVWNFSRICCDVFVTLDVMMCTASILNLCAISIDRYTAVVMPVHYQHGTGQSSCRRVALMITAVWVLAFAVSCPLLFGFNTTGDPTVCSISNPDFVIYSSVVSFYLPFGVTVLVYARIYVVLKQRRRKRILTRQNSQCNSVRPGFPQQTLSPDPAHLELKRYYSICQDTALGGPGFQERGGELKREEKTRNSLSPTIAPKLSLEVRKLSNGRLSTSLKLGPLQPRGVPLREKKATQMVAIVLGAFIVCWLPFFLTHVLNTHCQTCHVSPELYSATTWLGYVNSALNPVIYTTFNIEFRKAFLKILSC
# Sequence of 5-hydroxytryptamine receptor 7 (P34969 whole entry): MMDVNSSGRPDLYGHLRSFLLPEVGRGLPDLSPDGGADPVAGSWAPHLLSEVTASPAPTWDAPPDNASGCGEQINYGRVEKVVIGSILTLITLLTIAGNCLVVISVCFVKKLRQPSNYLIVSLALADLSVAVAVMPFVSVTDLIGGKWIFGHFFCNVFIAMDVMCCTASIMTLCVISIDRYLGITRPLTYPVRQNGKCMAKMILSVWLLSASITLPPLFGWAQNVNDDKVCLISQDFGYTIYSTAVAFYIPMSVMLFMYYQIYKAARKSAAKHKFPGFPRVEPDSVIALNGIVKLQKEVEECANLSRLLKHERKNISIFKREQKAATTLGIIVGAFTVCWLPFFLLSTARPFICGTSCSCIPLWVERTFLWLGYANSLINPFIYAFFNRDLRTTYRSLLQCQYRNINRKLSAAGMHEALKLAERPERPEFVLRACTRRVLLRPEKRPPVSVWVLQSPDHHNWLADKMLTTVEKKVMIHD
smiles,measurement,setting,value
COc1ccc(S(=O)(=O)Nc2cc(Br)cc(Br)c2)cc1N1CCNCC1,Ki,[1],0.501 nM
COc1ccc(S(=O)(=O)Nc2cc(Cl)cc(Br)c2Cl)cc1N1CCNCC1,Ki,[1],2 nM
COc1ccc(S(=O)(=O)N2c3ccccc3CC2(C)C)cc1N1CCNCC1,Ki,[1],0.794 nM
COc1ccc(S(=O)(=O)Nc2cccc(Cl)c2)cc1N1CCNCC1,Ki,[1],1.26 nM
COc1ccc(S(=O)(=O)N2CCc3ccc(I)cc32)cc1N1CCNCC1,Ki,[2],3980 nM
same,Ki,[3],1000 nM
same,Ki,[4],631 nM
same,Ki,[5],2510 nM
same,Ki,[1],0.316 nM
same,Ki,[6],501 nM
same,Ki,[7],0.316 nM
same,Ki,[8],> 3980 nM
same,Ki,[9],1260 nM
same,Ki,[10],1000 nM
same,Ki,[11],> 10000 nM
same,Ki,[12],200 nM
same,Ki,[13],631 nM
same,Ki,[14],> 7940 nM
COc1ccc(S(=O)(=O)Nc2cc(Br)cc(Br)c2F)cc1N1CCNCC1,Ki,[1],2.51 nM
COc1ccc(S(=O)(=O)Nc2c(F)cc(Br)cc2F)cc1N1CCNCC1,Ki,[1],158 nM
COc1ccc(S(=O)(=O)N2CCCc3c(Cl)cc(Cl)cc32)cc1N1CCNCC1,Ki,[1],0.794 nM
COc1ccc(S(=O)(=O)Nc2cc(Br)ccc2Br)cc1N1CCNCC1,Ki,[2],3160 nM
same,Ki,[3],> 2000 nM
same,bioavailability,[15],20%
same,clearance,[16],43 mL/min/kg
same,Ki,[4],> 5010 nM
same,Ki,[5],> 10000 nM
same,Ki,[1],1 nM
same,Ki,[6],> 3160 nM
same,Distribution ratio,[17],0.38
same,Ki,[8],> 10000 nM
same,Ki,[9],> 5010 nM
same,Ki,[10],> 5010 nM
same,Ki,[11],> 10000 nM
same,Ki,[12],> 1580 nM
same,Ki,[13],> 3160 nM
same,Ki,[14],> 10000 nM
COc1ccc(S(=O)(=O)Nc2cc(Br)cc(Cl)c2Br)cc1N1CCNCC1,Ki,[1],3.98 nM
COc1ccc(S(=O)(=O)Nc2cc(Br)cc(F)c2Cl)cc1N1CCNCC1,Ki,[1],3.16 nM
COc1ccc(S(=O)(=O)Nc2cc(I)ccc2C)cc1N1CCNCC1,Ki,[1],0.794 nM
COc1ccc(Cl)cc1NS(=O)(=O)c1ccc(OC)c(N2CCNCC2)c1,Ki,[1],1.26 nM
COc1ccc(S(=O)(=O)Nc2ccccc2C(C)C)cc1N1CCNCC1,clearance,[16],52 mL/min/kg
same,Ki,[1],1 nM
COc1ccc(S(=O)(=O)Nc2ccc(I)cc2)cc1N1CCNCC1,Ki,[1],2 nM
COc1ccc(C(F)(F)F)cc1NS(=O)(=O)c1ccc(OC)c(N2CCNCC2)c1,Ki,[1],3.98 nM
COc1ccc(S(=O)(=O)N2CCCc3ccc(Br)cc32)cc1N1CCNCC1,Ki,[1],0.316 nM
COc1ccc(S(=O)(=O)Nc2cccc(I)c2)cc1N1CCNCC1,clearance,[16],58 mL/min/kg
same,Ki,[1],0.501 nM
same,Distribution ratio,[17],0.13
COc1ccc(S(=O)(=O)Nc2cc(Cl)cc(Cl)c2Cl)cc1N1CCNCC1,Ki,[2],> 10000 nM
same,Ki,[3],> 3980 nM
same,bioavailability,[15],> 80%
same,clearance,[16],2 mL/min/kg
same,Ki,[4],1000 nM
same,Ki,[5],> 10000 nM
same,Ki,[1],2 nM
same,Ki,[6],3980 nM
same,Ki,[7],2 nM
same,Distribution ratio,[17],0.02
same,Ki,[8],> 10000 nM
same,Ki,[9],> 10000 nM
same,Ki,[10],> 3980 nM
same,Ki,[11],> 10000 nM
same,Ki,[12],> 3160 nM
same,Ki,[13],2000 nM
same,Ki,[14],> 10000 nM
